Test results: article PMC5093073 (Cancer prevention research (Philadelphia, Pa.), 2016)
Entries after “also recorded” stand apart in the source; their conditions may differ. Like-named read-outs stand apart in the source and are kept apart here.

Columns and labels:
[1] = system: COX-derived PGE2 in A549 lung adenocarcinoma cells; assay: PGE2 biosynthesis from [2H8]AA in A549 cells; type: cell-based, human; details: for inhibition of PGE2 synthesis: IL-1β-activated A549, 100 nM inhibitor
In short: (§1)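 Cells grown in DMEM with 10% FBS at 37°C, 5% CO₂, then given 1 ng/ml IL-1β for 24 h at 90% confluence to induce COX-2. In albumin-free medium, cells were preincubated for 30 min at 37°C with graded concentrations of test compound. Then 2.0 µM [²H₈]AA was added for 15 min, and the medium was harvested for GC/NICI/MS measurement of [²H₈]-PGE₂.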

[2] = system: COX-derived PGE2 in H2122 lung adenocarcinoma cells; assay: PGE2 biosynthesis from [2H8]AA in H2122 cells; type: cell-based, human
In short: as §1

[3] = system: COX-derived PGE2 in HCA-7 colon cancer cells; assay: PGE2 biosynthesis from [2H8]AA in HCA-7 cells; type: cell-based; details: Homo sapiens
In short: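 HCA-7 cells were grown in DMEM with 10% FBS at 37°C, 5% CO₂, without IL-1β activation. In albumin-free medium, cells were preincubated for 30 min at 37°C with test compound. Then 2.0 µM [²H₈]AA was added and incubation continued for 15 min. The harvested medium was analysed by GC/NICI/MS for [²H₈]-PGE₂.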

[4] = system: COX-1 in human washed platelets; assay: Prostanoid; type: cell-based; details: 100 nM inhibitor; for effect on TxB2 synthesis by washed platelets: platelets without A549 cells
[5] = system: systemic PGE2 biosynthesis; details: ibuprofen 800 mg 4 times daily; cited from earlier work
[6] = system: systemic PGE2 biosynthesis; assay: Urinary PGE-M; type: in vivo, human; details: for reduction in extra-platelet PGE2 production: corrected for platelet-derived PGE2, aspirin 81 mg daily 2 weeks; for reduction of urinary PGE-M levels: aspirin 81 mg daily 2 weeks
platelet TxB2 production = assay: Serum thromboxane B2 levels in healthy volunteers; type: in vivo, human; details: aspirin 81 mg daily 2 weeks
[7] = system: COX-derived PGE2 in HCC827 lung adenocarcinoma cells; assay: PGE2 biosynthesis from [2H8]AA in HCC827 cells; type: cell-based; details: Homo sapiens, HCC827, read-out: IC50 for inhibition of PGE2 biosynthesis
[8] = system: COX-derived PGE2 in HT-29 colon cancer cells; assay: PGE2 biosynthesis from [2H8]AA in HT-29 cells; type: cell-based; details: Homo sapiens, HT-29, read-out: IC50 for inhibition of PGE2 biosynthesis
COX-2 = target: T1, COX-2 (Homo sapiens, UniProt P35354); type: cell-based; details: IL-1β-activated A549, pretreated with 100 µM aspirin
T1 sequence (P35354 18-604): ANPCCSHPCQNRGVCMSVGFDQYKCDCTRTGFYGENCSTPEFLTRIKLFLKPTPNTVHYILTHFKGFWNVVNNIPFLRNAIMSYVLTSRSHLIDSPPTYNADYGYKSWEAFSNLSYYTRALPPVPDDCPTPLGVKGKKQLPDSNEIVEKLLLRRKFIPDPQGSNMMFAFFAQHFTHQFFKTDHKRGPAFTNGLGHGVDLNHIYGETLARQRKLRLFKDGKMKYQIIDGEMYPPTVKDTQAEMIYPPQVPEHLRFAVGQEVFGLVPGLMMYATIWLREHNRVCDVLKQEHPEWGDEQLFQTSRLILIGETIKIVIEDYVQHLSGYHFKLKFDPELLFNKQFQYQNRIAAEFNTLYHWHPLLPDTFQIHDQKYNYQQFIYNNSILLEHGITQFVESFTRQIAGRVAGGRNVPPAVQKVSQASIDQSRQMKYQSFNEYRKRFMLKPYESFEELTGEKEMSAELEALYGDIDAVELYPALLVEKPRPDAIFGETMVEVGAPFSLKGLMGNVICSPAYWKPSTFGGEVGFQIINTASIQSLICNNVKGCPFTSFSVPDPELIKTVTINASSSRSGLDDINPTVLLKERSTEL

[9] = system: platelet-A549 cell aggregates; type: cell-based, human; details: platelets from blood treated with 100 µM aspirin 40 min, washed, ADP-activated
[10] = system: adenocarcinoma metastasis; details: cited from earlier work

## Cc1onc(-c2ccccc2)c1-c1ccc(S(N)(=O)=O)cc1 [valdecoxib]
[1]
  inhibition of PGE2 synthesis: fully inhibited
[2]; H2122, 100 nM inhibitor
  inhibition of PGE2 synthesis: fully inhibited
[3]; HCA-7, read-out: inhibition of PGE2 synthesis
  inhibition at 0.1 µM: 60%
[4]
  effect on TxB2 synthesis by washed platelets: no effect

## CC(C)Cc1ccc(C(C)C(=O)O)cc1 (stereo not drawn) [ibuprofen]
[5]
  reduction of PGE2 production in humans: 63%

## CC(=O)Oc1ccccc1C(=O)O [aspirin, acetyl salicylic acid]
[6]; females
  reduction in extra-platelet PGE2 production: 55.4%
[6]; healthy females
  reduction of urinary PGE-M levels: 56%
[6]; healthy males
  reduction of urinary PGE-M levels: 39%
[6]; males
  reduction in extra-platelet PGE2 production: 38.6%
Platelet TxB2 production
  reduction of serum thromboxane B2 levels: 96.6%
[7]
  IC50: 22.5 ± 3.2 µM
[1]; Homo sapiens, A549, read-out: IC50 for inhibition of PGE2 biosynthesis
  IC50: 7.2 ± 1.1 µM
[2]; Homo sapiens, NCI-H2122, read-out: IC50 for inhibition of PGE2 biosynthesis
  IC50: 15 ± 1.3 µM
[3]; HCA-7, read-out: IC50 for inhibition of PGE2 biosynthesis
  IC50: 3.9 ± 0.7 µM
[8]
  IC50: 8.9 ± 1.2 µM
COX-2
  blockade of COX-2 labeling by fluorocoxib A: effectively blocked COX-2 labeling; also recorded: inhibited COX-2 associated fluorocoxib A fluorescence
[9]
  COX-2 protein expression in A549 cells: still upregulated
  PGE2 production by platelet-A549 aggregates: significantly inhibited; also recorded: effectively blocked
[10]; adenocarcinomas other than those of the colon
  hazard ratio for later metastasis: 0.47
[10]; colon cancers, no metastasis at diagnosis, 95% CI 0.03–0.56, p=0.007
  hazard ratio for later metastasis: 0.13
[10]; patients who develop cancer while receiving aspirin
  reduction of development of metastases: 69%

## CS(=O)(=O)Nc1ccc([N+](=O)[O-])cc1OC1CCCCC1 [NS-398]
[1]
  inhibition of PGE2 synthesis: fully blocks
[4]
  effect on PGE2 production in washed platelets: does not block
  effect on TxB2 synthesis by washed platelets: did not inhibit; also recorded: does not block
